Hits are enriched below; roughly 0.97% of the tested compounds scored in any of these assays.
Dynein cargo inh = dynein cargo transport inhibition; 0.47% of 220,000 active; 3617.4 mouse cells, GR-EGFP nuclear translocation imaging; test concentration mostly 20 µM; stimulated with dexamethasone, 1 µM; active compounds read low; AID 1381; z-score, hits read low;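 active = plate z-score of nuclear minus cytoplasmic receptor signal below a set negative limit, without overly bright fluorescence or cell loss, cut at about -3.5 in these data, passing the limit was not always enough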;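 note: z-score of nuclear minus cytoplasmic ring GR-EGFP intensity difference per well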
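Buffer or medium: tet-free, stripped-serum medium; reagent: dexamethasone at 1.0 µM final, 30 min; incubation: 48 h induction, 1 h compound, 30 min dex at 37 °C; measured by: formaldehyde fixation, Hoechst nuclear stain, 10x automated fluorescence imaging; read-out: nuclear-to-cytoplasmic GR-EGFP distribution per well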
Mdm2 ligase inh = blocks human Mdm2 ubiquitin ligase activity | cell-based MDM2 ubiquitination luciferase reporter, 2 h; 0 = plate control, 100 = twice control, blank-subtracted | signal enhancement, % at 5 µM | AID 1230 | Q00987 | 0.11% of 210,000 active;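 active = signal enhancement of 30% or more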;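 note: luminescence tracks abundance of the self-degrading MDM2-luciferase fusion protein; higher signal means inhibition of MDM2 E3 ligase activity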
Target sequence (Q00987 whole entry, looked up, the tested form may be a part): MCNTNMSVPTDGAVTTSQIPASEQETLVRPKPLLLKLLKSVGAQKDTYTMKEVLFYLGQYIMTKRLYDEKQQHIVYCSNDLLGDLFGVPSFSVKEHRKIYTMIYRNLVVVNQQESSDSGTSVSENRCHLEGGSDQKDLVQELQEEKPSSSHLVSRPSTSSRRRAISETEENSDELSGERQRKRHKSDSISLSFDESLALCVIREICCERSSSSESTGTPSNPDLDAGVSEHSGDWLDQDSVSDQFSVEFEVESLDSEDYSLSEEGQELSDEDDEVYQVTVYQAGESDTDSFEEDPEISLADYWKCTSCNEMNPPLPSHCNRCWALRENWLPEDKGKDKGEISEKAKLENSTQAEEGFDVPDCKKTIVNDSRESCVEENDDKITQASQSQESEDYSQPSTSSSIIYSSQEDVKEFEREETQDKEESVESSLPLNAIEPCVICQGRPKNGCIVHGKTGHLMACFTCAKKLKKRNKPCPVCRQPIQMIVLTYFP
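Test system: mammalian cells stably expressing self-ubiquitinating, self-degrading MDM2 E3–luciferase fusion; Amount: 2000 cells in each well; Medium: DMEM; Schedule: 4 h settle plus 2 h compound, 37 °C; Technique: SteadyLite luciferase luminescence after 15 min room-temperature reagent incubation; Benchmarks: plate control and blank wells.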
L929 necroptosis = L929 zVAD cell death inhibition; L929 zVAD necroptosis rescue, ATP luminescence, 24 h; with zVAD 60 µM; viability rescue, % at 10 µM; 0.38% of 220,000 active; AID 1377;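 active = activation, scaled between plate controls, above about 75%, limit read from the data; inactive = activation under that limit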;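 note: 0% = zVAD with DMSO and 100% = DMSO alone without zVAD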
B2AR ag = agonists of human beta-2 adrenergic receptor inducing internalization; Am2.2-beta2AR cells, FAP receptor internalization, flow cytometry; 0.43% of 340,000 active; response, % (no concentration beside the values);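 active = response above a set limit, near 3 SD of response in nonfluorescent compounds, cut at about 42% in these data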
TNF death inh = inhibitors of TNF-alpha induced necroptosis in Jurkat FADD-/- cells; 0.068% of 220,000 active; activation (protection from cell death), % at 10 µM; Jurkat FADD-/- TNF necroptosis rescue, ATP luminescence, 24 h; 0 = TNF only, 100 = no-TNF cells;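 active = activation, meaning protection from cell death, of at least 50% relative to plate controls; inactive = activation below 50%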;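 note: necroptosis triggered by 40 ng/mL TNF-alpha added together with compound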
Dynein inh conf = dynein cargo transport inhibition, confirmation; shares compounds with Dynein cargo inh; 3617.4 GR-EGFP nuclear translocation imaging, dexamethasone-induced; calls only at 20 µM; 69% of 1,000 active; AID 463116;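 active = inhibition of receptor movement into the nucleus at or above a set limit in both runs, with normal cell brightness and cell count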;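 note: dexamethasone at 1 µM final in well for 30 min; nuclear minus cytoplasmic GR-EGFP mean intensity difference in channel 2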
Starred values were filed as active, the others as inactive.

What do the screens show for `Clc1ccc(-c2nnc(Sc3nc4ccccc4o3)c3ccccc23)cc1`?
Dynein cargo inh: -4.1*; Mdm2 ligase inh: -18; L929 necroptosis: 2; B2AR ag: 13; TNF death inh: -17; Dynein inh conf: active

Results for O=C(CSc1nnnn1C1CCCCC1)NNC(=O)c1ccco1 ?
Dynein cargo inh: 0.16; Mdm2 ligase inh: -6; L929 necroptosis: 8; B2AR ag: -12; TNF death inh: 0

Results for COC(=O)N1C(=O)[C@](c2ccc(OC)cc2)(C(C)C)N1C(=O)OC ?
B2AR ag: -2

How did COc1ccc(Sc2nnc(-c3ccccc3)cc2C#N)cc1 do in these assays?
Dynein cargo inh: 0.031; Mdm2 ligase inh: -8; L929 necroptosis: -1; B2AR ag: -2; TNF death inh: 1

Results for Cc1ccc2[nH]c(=O)c(CN(CC3CCCO3)C(=S)NCc3ccco3)cc2c1 (stereo unspecified) ?
Dynein cargo inh: -0.022; Mdm2 ligase inh: 4; L929 necroptosis: 0; B2AR ag: -9; TNF death inh: 2

What do the screens show for `COc1ccc(C(=O)/C=C/C(=O)N(CC(=O)NC2CCCCC2)Cc2ccccc2)c(O)c1`?
Dynein cargo inh: -4.6*; Mdm2 ligase inh: 20; L929 necroptosis: 20; B2AR ag: 111*; TNF death inh: -15; Dynein inh conf: active

Results for Cc1cccc(Nc2ncnc3ccc(Br)cc23)c1 ?
Dynein cargo inh: 1.3; Mdm2 ligase inh: -11; L929 necroptosis: 0; B2AR ag: 5; TNF death inh: -3

What do the screens show for `COc1ccc(NC(=O)c2oc3ccc(S(=O)(=O)N4CCOCC4)cc3c2C)c(OC)c1`?
B2AR ag: 6

Results for O=C(/C=C/c1cccnc1)/C=C/c1cccnc1 ?
Dynein cargo inh: -6.4*; Mdm2 ligase inh: 39*; L929 necroptosis: 43; B2AR ag: 67*; TNF death inh: 6; Dynein inh conf: active

What do the screens show for `CC1(C)C(=O)Nc2ccccc2N1C(=O)Cn1ncc(Cl)c(Cl)c1=O`?
Dynein cargo inh: -6.3*; Mdm2 ligase inh: -4; L929 necroptosis: 5; B2AR ag: -2; TNF death inh: -33; Dynein inh conf: active

How did O=C(CSc1ncccn1)n1c2c(c3ccccc31)CCCC2 do in these assays?
Dynein cargo inh: 0.5; Mdm2 ligase inh: -5; L929 necroptosis: 1; B2AR ag: -12; TNF death inh: -1

What do the screens show for `O=C(Cc1cccs1)Nc1nc(-c2ccc(F)cc2F)cs1`?
Dynein cargo inh: -3.5*; Mdm2 ligase inh: -74; L929 necroptosis: 0; B2AR ag: -2; TNF death inh: 0; Dynein inh conf: inactive

What do the screens show for `CCOc1cc(/C=N/O)ccc1OCc1ccc([N+](=O)[O-])cc1`?
Dynein cargo inh: -0.69; Mdm2 ligase inh: -5; L929 necroptosis: 2; B2AR ag: 8; TNF death inh: -1

What do the screens show for `CCC(=O)Nc1nc2ccc(S(C)(=O)=O)cc2s1`?
Dynein cargo inh: 0.42; Mdm2 ligase inh: -21; L929 necroptosis: 63; B2AR ag: -2; TNF death inh: -6

How did Cc1ccc(C2(CCNCc3ccc(N(C)C)cc3)CCOC(C(C)C)C2)cc1 (stereo unspecified) do in these assays?
Dynein cargo inh: -0.66; Mdm2 ligase inh: -29; L929 necroptosis: 9; B2AR ag: 12; TNF death inh: 1

Results for O=[N+]([O-])c1ccc(/C=C/C2=NN(c3ccccc3)C(c3ccco3)C2)o1 (stereo unspecified) ?
Dynein cargo inh: -6.8; Mdm2 ligase inh: -8; L929 necroptosis: 1; B2AR ag: -371; TNF death inh: -5; Dynein inh conf: active

How did Cn1nnnc1Sc1ncnc2scc(-c3ccc(-c4ccccc4)cc3)c12 do in these assays?
B2AR ag: 7

Results for Cc1nn(CC(=O)Nc2ccc(C(C)C)cc2)c(C)c1[N+](=O)[O-] ?
Dynein cargo inh: -0.28; Mdm2 ligase inh: 1; L929 necroptosis: 14; B2AR ag: -5; TNF death inh: 2

Results for CC(=O)c1sc2nc(-c3cccs3)cc(C(F)(F)F)c2c1N ?
Dynein cargo inh: -4.3; Mdm2 ligase inh: -9; L929 necroptosis: 0; B2AR ag: -264; TNF death inh: -17; Dynein inh conf: active

How did Nc1c(C(=O)C2CC2)sc2nc(-c3ccccc3)cc(C(F)(F)F)c12 do in these assays?
Dynein cargo inh: -6.1; Mdm2 ligase inh: 6; L929 necroptosis: 0; B2AR ag: -576; TNF death inh: -3; Dynein inh conf: inactive

Results for O=C(CCl)Nc1cc(-c2ccccc2)nn1-c1ccccc1 ?
Dynein cargo inh: -4.8*; Mdm2 ligase inh: -6; L929 necroptosis: 33; B2AR ag: 4; TNF death inh: -21; Dynein inh conf: active

Results for C#CC(=O)N(c1cccc(OC)c1)C(C(=O)NC1CCCC1)c1cccs1 (stereo unspecified) ?
Dynein cargo inh: -5.3*; Mdm2 ligase inh: -47; L929 necroptosis: 0; B2AR ag: -254; TNF death inh: -27; Dynein inh conf: active

What do the screens show for `Cn1c(-c2ccc([N+](=O)[O-])cc2)nc2ccccc21`?
Dynein cargo inh: 0.78; Mdm2 ligase inh: -2; L929 necroptosis: 0; B2AR ag: 5; TNF death inh: 0

What do the screens show for `Cc1[nH]n(-c2ncc(-c3ccc(Cl)cc3)s2)c(=O)c1C(c1ccc(Cl)cc1)C(C#N)C#N` (stereo unspecified)?
Dynein cargo inh: -3.6*; Mdm2 ligase inh: 7; L929 necroptosis: 1; B2AR ag: 17; TNF death inh: 0; Dynein inh conf: active

Results for O=C1CCN(CCc2ccccc2)CCN1[C@H](CSc1ccc(Br)cc1)c1ccccc1 ?
Dynein cargo inh: -0.23; Mdm2 ligase inh: 10; L929 necroptosis: -1; B2AR ag: -11; TNF death inh: 0

What do the screens show for `CCOCCCNC1=C(Cl)C(=O)c2ccccc2C1=O`?
Dynein cargo inh: -5.3*; Mdm2 ligase inh: -7; L929 necroptosis: 0; B2AR ag: -3; TNF death inh: -5; Dynein inh conf: active

Results for O=C(C=Cc1ccccc1O)c1ccccc1O ?
B2AR ag: 28

Screening data: PubChem BioAssay, several laboratories
